Paper PMC6301001 (Cancer chemotherapy and pharmacology, 2015)
Where “and” joins values, the source holds several entries; their conditions need not be identical. Equal entries are not always repeated. Entries after “also recorded” stand apart in the source; their conditions may differ. Where two headings read alike, the source gives them in different places.

Tests used:
[1] = cited from earlier work
[2] = system: mouse model of DIPG in which the PI3Kinase/Akt pathway is activated; conditions: genetically engineered mouse model of DIPG; cited from earlier work
[3] = system: human tumor cell lines; conditions: wide variety of human tumor cell lines; reported range; cited from earlier work
[4] = system: glioma cell lines; conditions: cited from earlier work
[5] = adult patients with solid tumors, cited from earlier work
[6] = system: U251 xenografts injected into the hind limb; conditions: cited from earlier work
[7] = format: in vivo, rhesus monkeys (Macaca mulatta)
Method in brief: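 Three adult male rhesus monkeys with an implanted fourth-ventricular CSF catheter/reservoir, sedated with ketamine (10 mg/kg IM), then given a single 7 mg/kg oral dose by nasogastric tube. CSF (0.3 ml) sampled at 0–10, 24 and 48 h, then in a repeat study on days 0–64. Total drug by HPLC/MS/MS (LLOQ 0.1 ng/ml). Non-compartmental analysis: observed Cmax; trapezoidal AUC0–inf; t1/2 = 0.693/terminal rate constant; penetration = CSF/plasma AUC0–inf.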

[8] = format: in vivo, rhesus monkeys (Macaca mulatta); conditions: single oral dose 7 mg/kg; for Cl: plasma clearance
Method in brief: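 Single 7 mg/kg oral dose by nasogastric tube under ketamine sedation to three adult male rhesus monkeys (10.5–14.7 kg) fitted with central venous ports. Blood sampled at 0–10, 24 and 48 h, then on days 0–64; plasma held at –80 °C. Total drug by HPLC/MS/MS after acetonitrile precipitation with miltefosine internal standard; standards 0.001–10 µg/ml; LLOQ 1 ng/ml. Non-compartmental: observed Cmax/Tmax, trapezoidal AUC0–inf, t1/2 = 0.693/k, Cl = dose/AUC0–inf.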

[9] = CSF, individual NHP, single oral dose 7 mg/kg, 7 mg/kg

SMILES: CCCCCCCCCCCCCCCCCCOP(=O)([O-])OC1CC[N+](C)(C)CC1 [Perifosine]
- tolerability in early phase clinical trials [1]: relatively well tolerated
- single-agent responses in patients ([1]; renal cell carcinoma, sarcoma and Waldenstroms macroglobulinemia, Phase I and Phase II): single-agent objective responses have been reported
- activity in mouse model of pontine glioma [2]: absent activity; also recorded: lacked activity; also recorded: no activity was observed
- IC.50 [3]: .09 to 9.2 µg/mL
- activity in vitro against glioma cell lines [4]: demonstrated activity
- terminal half-life in humans ([5]; 50–350 mg/day orally for 3 weeks): 105 h
- plasma half-lives ([5]; oral dose): 80 to 116 h
- time of peak plasma concentrations ([5]; oral dose): 8 to 24 h
- activity in vivo in mice bearing U251 xenografts [6]: demonstrated activity
- t 1/2 ([7]; CSF terminal half-life, individual NHP, single oral dose 7 mg/kg, 7 mg/kg): 146 h and 277 h and 350 h
- Cmax [7, 9]: 1.85 ng/mL and 4.39 ng/mL and 4.57 ng/mL
- Tmax [7, 9]: 63.6 h and 235.3 h and 235.4 h
- AUC ([7]; CSF, individual NHP, single oral dose 7 mg/kg, T = 0 to infinity, 7 mg/kg): 1.031 µg·h/mL and 3.44 µg·h/mL and 2.89 µg·h/mL
- maximum measured CSF concentration ([7]; CSF, mean of 3 NHP, single oral dose 7 mg/kg, molar equivalent): 7.8 nM
- CSF AUC ([7]; CSF, median (range) of 3 NHP, single oral dose 7 mg/kg): 6358 (2266–7568) nM/h
- Cmax in the CSF in initial experiments ([7]; CSF, oral 7.0 mg/kg, collection up to 48 h, 7 mg/kg): had not been reached by 48 h; also recorded: has not been reached by 48 h
- time to maximum CSF concentration ([7]; CSF, single oral dose 7 mg/kg, 7 mg/kg): > 7 days and 7 days
- Kp ([7]; male, rhesus monkey, CSF, po, 7 mg/kg): 0.0016
- AUCCSF:AUCPl (ratio of CSF to plasma exposure) ([7]; mean of 3 NHP, single oral dose 7 mg/kg): .0016
- time levels were measurable in both plasma and CSF ([7]; plasma and CSF, after a single oral dose): > 2 months
- CSF concentrations relative to plasma concentrations (fold less) ([7]; single oral dose 7 mg/kg): 1000 fold
- Cl ([8]; individual NHP, 7 mg/kg): 77.6 mL/h and 36.5 mL/h and 63.3 mL/h
- Cl ([8]; mean (range) of 3 NHP): 59.1 mL/h
- T 1/2 ([8]; plasma terminal half-life, individual NHP, 7 mg/kg): 193 h and 170 h
- AUC ([8]; plasma, individual NHP, T = 0 to infinity, 7 mg/kg): 2139 µg·h/mL and 1137 µg·h/mL
- Cmax ([8]; plasma, individual NHP, sampling to 64 days, 7 mg/kg): 8800 ng/mL and 5300 ng/mL
- time plasma concentrations remained >1 µM ([8]; plasma): > 28 days
